Data on one compound can be found in ChEMBL document CHEMBL4819117, “Probing cytochrome P450 (CYP) bioactivation with chloromethylindoline bioprecursors derived from the duocarmycin family of compounds” (Bioorg Med Chem, 2021).

Series [1] relates to EJ. Kind of series: Potentiation factor, ratio of IC50 for antiproliferative activity against human EJ138 cells preincubated for 1 hr with CYP null bactosomes to IC50 for antiproliferative activity against human EJ138 cells preincubated for 1 hr with human CYP1B1 expressing bactosomes. Format: functional. The method in brief: (§1)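 Potentiation factor = IC₅₀ in EJ138 given control (CYP null) bactosome extract ÷ IC₅₀ with the named CYP isoform extract. Extracts came from 1 h, 37 °C incubations of 50 μM compound with 20 pmol bactosomes plus 2 mM NADPH, 1 mM MgCl₂, Tris-HCl pH 7.4. Cells were exposed 96 h and read by MTT.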

In series [2] the target is T1, Cytochrome P450 1A1 (Homo sapiens, UniProt P04798).
T1 sequence (P04798 whole entry): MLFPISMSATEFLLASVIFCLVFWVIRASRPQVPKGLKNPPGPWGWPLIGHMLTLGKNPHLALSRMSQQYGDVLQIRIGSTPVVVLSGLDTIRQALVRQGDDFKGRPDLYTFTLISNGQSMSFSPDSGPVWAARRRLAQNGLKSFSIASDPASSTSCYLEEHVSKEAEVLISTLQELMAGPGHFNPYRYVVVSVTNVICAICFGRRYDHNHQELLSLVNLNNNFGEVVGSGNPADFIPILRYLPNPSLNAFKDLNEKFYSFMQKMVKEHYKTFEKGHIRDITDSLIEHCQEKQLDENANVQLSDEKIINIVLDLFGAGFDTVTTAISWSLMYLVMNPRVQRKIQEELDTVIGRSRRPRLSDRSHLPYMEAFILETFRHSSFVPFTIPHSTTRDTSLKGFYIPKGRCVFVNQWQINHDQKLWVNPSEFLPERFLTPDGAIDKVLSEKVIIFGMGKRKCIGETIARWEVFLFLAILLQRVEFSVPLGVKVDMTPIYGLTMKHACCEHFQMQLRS
Kind of series: Drug metabolism assessed as recombinant human CYP1A1-mediated metabolite M2 with m/z 357.1 formation at 50 uM incubated for 1 hr in presence of reconstituted protein system by LC-MS analysis. It is filed as ADME. Particulars: recombinant enzyme. The method in brief:
(§2)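 Substrate (50 μM) incubated at 37 °C with human recombinant CYP1A1 in a reconstituted system: NADPH cytochrome P450 reductase, freshly prepared DLPC (240 μM), 100 mM potassium phosphate pH 7.4. Reaction was started with NADPH (1 mM final) and aliquots quenched into dichloromethane over 60 min. Metabolites were profiled by HPLC with photodiode array and ESI⁺ quadrupole MS.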

The subject of series [3] is EJ. The series is described as follows: Potentiation factor, ratio of IC50 for antiproliferative activity against human EJ138 cells preincubated for 1 hr with CYP null bactosomes to IC50 for antiproliferative activity against human EJ138 cells preincubated for 1 hr with human CYP3A4 expressing bactosomes. It is filed as functional. In short, it runs like this: as §1

Series [4] is described as follows: Drug metabolism in Wistar rat liver microsomes assessed as CYP-mediated metabolite M23 formation at 0.5 to 23.5 uM prewarmed for 5 mins followed by NADPH addition and measured after 30 mins by HPLC-fluorescence detector analysis. It is filed as ADME. Particulars: 35 min, dose 0.5-23.5 µM. (Liver microsomes are a subcellular fraction often used to study metabolism.)

The subject of series [5] is EJ. Kind of series: Antiproliferative activity against human EJ138 cells deficit in CYPs assessed as inhibition of cell growth after 96 hrs by MTT assay. It is filed as functional, cell-based. In short, it runs like this: (§3)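 Cells kept as monolayers at 37 °C in 5% CO2: EJ-138 and RT112 in RPMI 1640 with 10% FBS, sodium pyruvate and 2 mM L-glutamine; CHO and CHO-1A1 in DMEM. Compounds were taken from DMSO stocks into medium over 0.001–100 μM, with final DMSO ≤0.1%. Exposure lasted 96 h, then MTT read-out. IC50 values are mean ± SD of at least three independent assays.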

In series [6] the test system is EJ. Kind of series: Antiproliferative activity against human EJ138 cells assessed as inhibition of cell growth preincubated for 1 hr with human CYP1B1 expressing bactosomes measured after 96 hrs by MTT assay. It is filed as functional, cell-based. The method in brief:
(§4)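 Compound (50 μM) incubated 1 h at 37 °C with 20 pmol CYP bactosomes (CYP null, 1A1, 1A2, 1B1 or 3A4) in 2 mM NADPH, 1 mM MgCl₂, Tris-HCl pH 7.4. Metabolites were extracted with acetonitrile, centrifuged, and the supernatant dried and taken up in DMSO. EJ138 cells were exposed 96 h and growth read by MTT assay.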
Background: Tetrazolium dyes change colour on reduction, which living cells bring about.

Series [7] relates to Cytochrome P450. Kind of series: Drug metabolism in human liver microsomes assessed as CYP-mediated metabolite M22 formation at 0.5 to 23.5 uM prewarmed for 5 mins followed by NADPH addition and measured after 30 mins by HPLC-fluorescence detector analysis. Format: ADME. As to conditions: 35 min, dose 0.5-23.5 µM.
Series [8] can be described thus: Selectivity ratio of IC50 for antiproliferative activity against wild type chinese hamster CHO cells deficit in CYPs to IC50 for antiproliferative activity against chinese hamster CHO cells transfected with CYP1A1 by MTT assay. Format: functional, Cricetulus griseus. The method in brief:
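CHO wild-type and CYP1A1-transfected CHO cells were grown in DMEM at 37 °C, 5% CO₂. Compounds from DMSO stocks were tested at 0.001–100 μM, final DMSO ≤0.1%, for 96 h, then MTT. Ratio = CHOwt IC₅₀ / CHO1A1 IC₅₀; IC₅₀ values are mean ± SD of at least three independent assays.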

Series [9] has as its target T1, Cytochrome P450 1A1. Kind of series: Drug metabolism assessed as recombinant human CYP1A1-mediated metabolite M4 with m/z 327.1 formation at 50 uM incubated for 1 hr in presence of reconstituted protein system by LC-MS analysis. Format: ADME. As to conditions: recombinant enzyme. The method in brief: as §2
In series [10] the target is T1, Cytochrome P450 1A1. Kind of series: Drug metabolism assessed as human CYP1A1 expressed in bactosomes assessed as metabolite M3 with m/z 339.1 formation measured after 1 hr by LC-MS analysis. As to conditions: recombinant enzyme. Format: ADME.
The subject of series [11] is Cytochrome P450. The series is described as follows: Drug metabolism in human liver microsomes assessed as CYP-mediated metabolite M16 formation at 0.5 to 23.5 uM prewarmed for 5 mins followed by NADPH addition and measured after 30 mins by HPLC-fluorescence detector analysis. It is filed as ADME. Particulars: 35 min, dose 0.5-23.5 µM.
Series [12] concerns EJ. The series is described as follows: Antiproliferative activity against human EJ138 cells assessed as inhibition of cell growth preincubated for 1 hr with CYP null bactosomes measured after 96 hrs by MTT assay. Format: functional, cell-based. In short, it runs like this: as §4
Series [13] concerns EJ. Kind of series: Potentiation factor, ratio of IC50 for antiproliferative activity against human EJ138 cells preincubated for 1 hr with CYP null bactosomes to IC50 for antiproliferative activity against human EJ138 cells preincubated for 1 hr with human CYP1A2 expressing bactosomes. Format: functional. The method in brief:
as §1

Another series has as its system RT-112. Kind of series: Antiproliferative activity against human RT112 cells proficient in CYP1A1 assessed as inhibition of cell growth after 96 hrs by MTT assay. As to conditions: RT-112, 96 h. Format: functional, cell-based. In short, it runs like this: as §3

In general, IC50 refers to the concentration that gives 50% inhibition. For the compound `COc1ccc2[nH]c(C(=O)N3CC(CCl)c4ccccc43)cc2c1` (centres undefined), the “Ratio IC50” value with EJ [1] is 1.3; with EJ [3], 0.9; in [8] it was 10; in the series on EJ [13], 9.1. Moreover, the Drug metabolism result (on Cytochrome P450 1A1 [2]; in [4]; in the series on Cytochrome P450 [7]; at Cytochrome P450 1A1 [9]; at Cytochrome P450 1A1 [10]; in the series on Cytochrome P450 [11]) was “Metabolite_Detected” each time. The IC50 in the series with EJ [5] was found to be 15 µM; with EJ [6] it was 13.5 µM; in the series with EJ [12], 17.2 µM; in the series with RT-112 it was 8.04 µM.
